In paper PMC3064745 (Immunity, 2011):
Like-named read-outs stand apart in the source and are kept apart here.

Columns and labels:
NKT cells [1] = test: IFN-γ production by NKT cells, intracellular cytokine staining; type: cell-based, mouse; conditions: 100 ng/ml, 8h stimulation, ICS
In short: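 NKT-enriched thymocytes were cultured for 8h with Jα18−/− splenocytes pulsed with 100 ng/ml glycolipid, with GolgiStop for the last 4h. Cells were surface stained, fixed, permeabilised and stained with anti-IFN-γ. Readout was percent IFN-γ⁺ among α-GalCer-CD1d tetramer⁺ cells. Data representative of 4 experiments.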

Vβ7+ NKT cells = test: Vβ usage of NKT cells after 3 days of in vitro proliferation; type: cell-based, mouse; conditions: Vβ usage by cell division peak
In short: (§1)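 Jα18−/− mouse splenocytes were pulsed overnight with glycolipid plus IL-2 (100 U/ml), then spun through FCS and resuspended to remove excess lipid. Thymocytes were NKT-enriched by complement depletion of anti-HSA/anti-CD8-labelled cells, cleared of dead cells by gradient, and labelled with CFSE […] for 10 min at 37C. Cells were co-cultured at 2:1 splenocytes:thymocytes for 72h.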

mouse Vβ8.2 NKT TCR = mouse Vβ8.2 NKT TCR (Mus musculus, UniProt P11609+Z9CWY5XBV8); test: Surface plasmon resonance of NKT TCR binding to CD1d-AGL complexes
In short: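 SPR used soluble mouse NKT TCR (Vα14-Jα18; Vβ8.2) injected over streptavidin-immobilised mouse CD1d loaded with glycolipid, with a reference cell of unloaded CD1d. KD was derived from equilibrium responses. Kinetic rate constants were also fitted, with t1/2 determined from the interactions.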

NKT cells [2] = conditions: ICS at 2 and 6 hours after in vivo challenge, compared to α-GalCer; ref Sullivan et al 2010; cited from earlier work
NKT cells [3] = test: Cytokines in culture supernatant, cytometric bead array; type: cell-based, mouse; conditions: 100 ng/ml, 8h stimulation
NKT cells [4] = type: cell-based, mouse; conditions: 3 d culture
In short: as §1

[5] = Serum cytokines after in vivo treatment; conditions: 20h after in vivo treatment, compared to C20:2 and OCH

Sequence of mouse Vβ8.2 NKT TCR (P11609 whole entry, looked up, other chains not shown): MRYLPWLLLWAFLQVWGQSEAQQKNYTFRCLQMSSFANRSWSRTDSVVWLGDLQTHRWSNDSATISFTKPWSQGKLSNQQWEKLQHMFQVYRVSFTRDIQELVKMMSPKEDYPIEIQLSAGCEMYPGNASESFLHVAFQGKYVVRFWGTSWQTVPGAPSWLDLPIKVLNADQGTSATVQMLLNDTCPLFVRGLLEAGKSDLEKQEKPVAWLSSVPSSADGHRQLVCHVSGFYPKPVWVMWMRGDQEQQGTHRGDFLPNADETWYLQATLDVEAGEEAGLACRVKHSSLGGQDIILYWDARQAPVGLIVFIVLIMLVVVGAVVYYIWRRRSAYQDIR

Row | Compound | IFN-γ producing NKT cells (NKT cells [1]) | bias toward Vβ7 proliferation (Vβ7+ NKT cells) | Th2 bias of cytokine production (NKT cells [3]) | NKT cell proliferation (NKT cells [4]; 1 ng/ml glycolipid) | NKT cell proliferation (NKT cells [4]; 100 ng/ml glycolipid) | other results
1 | CCCCCCCCCCCCCCCCCCCCCCCCCC(=O)N[C@@H](CO[C@H]1O[C@H](CO)C[C@H](O)[C@H]1O)[C@H](O)CCCCCCCCCCCCCCC [4′,4″-deoxy-α-GalCer] | less potent inducers of IFN-γ production | showed a Vβ7 bias |  |  |  | 
2 | CCCCCCCCCCCCCCCCCCCCCCCC(=O)N[C@@H](COC1OC(CO)C(O)C(O)C1O)[C@H](O)[C@H](O)CCCCC (stereo partly shown) [OCH, reference compound] | highest percentages of IFN-γ producing NKT cells | loss of Vβ7^+ NKT cells with each progressive division cycle | not apparent | consistently weaker in comparison to the non-truncated AGLs |  | t1/2 life of the interaction, comparison in words (mouse Vβ8.2 NKT TCR): markedly longer half life when compared to that of the 3′,4″-deoxy AGL; affinity relative to the NKT TCR-CD1d-α-GalCer interaction (mouse Vβ8.2 NKT TCR; compared with the α-GalCer positive control): approximately 20%; effect on kinetic rate constants (ka, kd) (mouse Vβ8.2 NKT TCR; compared with α-GalCer, in words): impacted negatively on the association constant; Th2 bias of NKT cell cytokine production (NKT cells [2]): fails to reveal a Th2 bias
3 | CCCCC/C=C\C/C=C\CCCCCCCCCC(=O)N[C@@H](CO[C@H]1O[C@H](CO)[C@H](O)[C@H](O)[C@H]1O)[C@H](O)[C@H](O)CCCCCCCCCCCCCC [C20:2] | highest percentages of IFN-γ producing NKT cells |  | not apparent | barely induced NKT cell proliferation | able to induce proliferation | 
4 | CCCCC/C=C\C/C=C\CCCCCCCCCC(=O)N[C@@H](CO[C@H]1O[C@H](CO)[C@@H](O)[C@H](O)[C@H]1O)[C@H](O)[C@H](O)CCCCCCCCCCCCCC [α-GlcCer (C20:2)] | least IFN-γ production of all | showed a Vβ7 bias |  | barely induced NKT cell proliferation | able to induce proliferation | bias toward Vβ7 proliferation (Vβ7+ NKT cells; listed as α-GlcCer): progressively enriched with each division cycle
5 | CCCCCCCCCCCCCCCCCCCCCCCCCC(=O)N[C@@H](CO[C@H]1O[C@H](CO)[C@H](O)[C@H](O)[C@H]1O)[C@H](O)[C@H](O)CCCCCCCCCCCCCC [α-GalCer, α-galactosylceramide] | highest percentages of IFN-γ producing NKT cells |  |  |  |  | Kd (mouse Vβ8.2 NKT TCR): ~0.059 µM; t1/2 life of the interaction (mouse Vβ8.2 NKT TCR; NKT TCR-CD1d-glycolipid interaction): approximately 20 s; serum IFN-γ response [5]: more sustained IFN-γ response at 20h
6 | CCCCCCCCCCCCCCCCCCCCCCCCCC(=O)N[C@@H](CO[C@H]1O[C@H](CO)C[C@H](O)[C@H]1O)[C@H](O)[C@H](O)CCCCCCCCCCCCCC [4′-deoxy-α-GalCer] | less potent inducers of IFN-γ production | showed a Vβ7 bias |  |  |  | 
